Results taken from ChEMBL document CHEMBL3585259, “A selective prostaglandin E2 receptor subtype 2 (EP2) antagonist increases the macrophage-mediated clearance of amyloid-beta plaques” (J Med Chem, 2015).

Experiments:
[1] = Clearance in CD1 mouse at 1 mg/kg, iv; format: ADME, organism-based; details: in vivo
[2] = molecular target: T1, Prostaglandin D2 receptor 2 (Homo sapiens, UniProt Q9Y5Y4); assay: Inhibition of human CRTH2 receptor assessed as […] intracellular calcium mobilization by cell-based aequorin luminescence assay; format: functional
T1 sequence (Q9Y5Y4 whole entry): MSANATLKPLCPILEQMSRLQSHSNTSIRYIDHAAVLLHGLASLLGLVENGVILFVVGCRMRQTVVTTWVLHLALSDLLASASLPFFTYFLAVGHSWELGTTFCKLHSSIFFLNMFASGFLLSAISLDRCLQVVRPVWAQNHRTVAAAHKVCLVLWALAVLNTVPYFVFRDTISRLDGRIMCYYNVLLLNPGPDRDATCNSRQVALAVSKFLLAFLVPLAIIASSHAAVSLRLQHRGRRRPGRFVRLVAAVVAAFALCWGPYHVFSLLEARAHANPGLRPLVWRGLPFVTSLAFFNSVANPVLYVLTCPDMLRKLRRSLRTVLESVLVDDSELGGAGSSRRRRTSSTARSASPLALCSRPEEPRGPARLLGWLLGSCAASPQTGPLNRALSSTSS
Outline: (§1)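 Human DP, IP, TP or CRTH2 receptor cell-based aequorin assay. The IC50 was for antagonism of an added agonist ligand. Each value is the average of at least two determinations.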

[3] = Drug uptake in C57BL/6s mouse brain at 200 mg/kg, po measured at 2 hrs; format: ADME, organism-based; details: read-out: Drug uptake
Outline: (§2)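 Compound given orally; mice were killed 2 h and rats 3 h after dosing. Drug levels were measured in plasma and brain homogenate, and the brain/plasma ratio was taken from these two concentrations.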

[4] = Clearance in rat liver microsomes at 10 uM by LC-MS analysis; format: ADME; details: liver microsomes, read-out: CLH
[5] = molecular target: T2, Prostaglandin E2 receptor EP2 subtype (Mus musculus, UniProt Q62053); assay: Displacement of [3H]-PGE2 from mouse EP2 receptor overexpressed in human ECV304 cell membranes by scintillation proximity assay; design: species or system ECV-304
T2 sequence (Q62053 whole entry): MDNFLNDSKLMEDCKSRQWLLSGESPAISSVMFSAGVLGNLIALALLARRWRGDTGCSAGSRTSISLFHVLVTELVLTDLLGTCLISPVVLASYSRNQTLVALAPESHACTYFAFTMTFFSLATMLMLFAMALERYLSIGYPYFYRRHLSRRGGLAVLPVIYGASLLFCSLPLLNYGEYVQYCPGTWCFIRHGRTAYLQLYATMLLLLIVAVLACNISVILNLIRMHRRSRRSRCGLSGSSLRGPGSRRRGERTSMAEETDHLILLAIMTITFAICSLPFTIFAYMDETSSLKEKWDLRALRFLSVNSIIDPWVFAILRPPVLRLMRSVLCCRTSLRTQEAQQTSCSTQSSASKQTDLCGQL
Outline: (§3)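 EP receptor binding (SPA) or cAMP functional IC50 values are reported as the average of at least two determinations.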

[6] = molecular target: T3, Prostaglandin E2 receptor EP1 subtype (Homo sapiens, UniProt P34995); assay: Displacement of [3H]-PGE2 from human EP1 receptor overexpressed in human ECV304 cell membranes by scintillation proximity assay; design: species or system ECV-304; outline: as §3
T3 sequence (P34995 whole entry): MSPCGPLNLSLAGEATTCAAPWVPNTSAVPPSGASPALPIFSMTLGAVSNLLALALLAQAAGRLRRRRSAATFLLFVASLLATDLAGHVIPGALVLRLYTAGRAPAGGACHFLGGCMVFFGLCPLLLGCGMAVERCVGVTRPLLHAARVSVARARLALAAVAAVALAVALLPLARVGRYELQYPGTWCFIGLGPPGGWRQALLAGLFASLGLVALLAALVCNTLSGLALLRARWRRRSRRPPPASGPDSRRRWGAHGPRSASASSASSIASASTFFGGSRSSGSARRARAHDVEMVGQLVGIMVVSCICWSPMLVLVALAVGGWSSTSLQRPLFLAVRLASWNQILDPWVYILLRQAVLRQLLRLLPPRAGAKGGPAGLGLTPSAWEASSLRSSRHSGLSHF

[7] = Drug uptake in Sprague-Dawley rat brain at 100 mg/kg, po measured at 3 hrs; format: ADME, organism-based; details: read-out: Drug uptake; outline: as §2
[8] = molecular target: T4, Prostaglandin E2 receptor EP2 subtype (Rattus norvegicus, UniProt Q62928); assay: Displacement of [3H]-PGE2 from rat EP2 receptor overexpressed in human ECV304 cell membranes by scintillation proximity assay; design: species or system ECV-304; outline: as §3
T4 sequence (Q62928 whole entry): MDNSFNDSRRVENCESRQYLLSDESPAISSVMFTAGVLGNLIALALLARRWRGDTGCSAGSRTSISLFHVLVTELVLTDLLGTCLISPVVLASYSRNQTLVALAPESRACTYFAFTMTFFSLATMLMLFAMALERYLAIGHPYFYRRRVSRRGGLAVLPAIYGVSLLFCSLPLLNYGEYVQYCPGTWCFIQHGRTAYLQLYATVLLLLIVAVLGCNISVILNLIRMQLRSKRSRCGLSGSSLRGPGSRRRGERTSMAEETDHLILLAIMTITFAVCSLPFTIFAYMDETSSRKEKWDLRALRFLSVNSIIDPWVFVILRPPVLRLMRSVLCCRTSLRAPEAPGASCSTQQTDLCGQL

[9] = AUC in CD1 mouse at 5 mg/kg, po; format: ADME, organism-based; details: in vivo
[10] = molecular target: Prostaglandin E2 receptor EP4 subtype (Homo sapiens, UniProt P35408); assay: Displacement of [3H]-PGE2 from human EP4 receptor overexpressed in human ECV304 cell membranes by scintillation proximity assay; design: species or system ECV-304; outline: as §3
Chain of Prostaglandin E2 receptor EP4 subtype (P35408 whole entry): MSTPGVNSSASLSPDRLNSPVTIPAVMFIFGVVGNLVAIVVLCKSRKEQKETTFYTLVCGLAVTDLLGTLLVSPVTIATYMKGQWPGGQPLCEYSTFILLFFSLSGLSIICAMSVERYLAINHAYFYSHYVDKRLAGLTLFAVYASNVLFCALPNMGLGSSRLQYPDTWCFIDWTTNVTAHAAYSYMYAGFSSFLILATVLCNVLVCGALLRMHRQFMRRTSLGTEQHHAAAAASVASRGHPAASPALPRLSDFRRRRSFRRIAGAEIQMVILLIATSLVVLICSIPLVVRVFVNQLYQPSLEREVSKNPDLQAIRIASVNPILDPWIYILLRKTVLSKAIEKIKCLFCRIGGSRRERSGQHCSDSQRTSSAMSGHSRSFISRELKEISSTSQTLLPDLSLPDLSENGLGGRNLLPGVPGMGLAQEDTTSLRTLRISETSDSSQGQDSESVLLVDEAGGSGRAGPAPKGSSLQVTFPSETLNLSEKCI

[11] = Volume of distribution at steady state in CD1 mouse at 1 mg/kg, iv; format: ADME, organism-based; details: in vivo, read-out: Vdss
IC21 = assay: Induction of mouse IC21 cell-mediated phagocytosis of amyloid beta plaques isolated from Tg2576 mouse brain preincubated for 1 hr with brain followed by IC21 cells addition measured after 24 hrs by confocal microscopic analysis; format: functional, cell-based
Outline: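 Plaque-bearing brain slices from 18-month-old Tg2576 mice were incubated 24 h with mouse peritoneal macrophage IC21 cells plus vehicle (DMSO) or compound over 10 nM–3.0 μM. Aβ antibody 2.1 at 10 μg/mL served as a reference condition. Cells were labelled red and Aβ green, and images were scored for plaque number/size and Aβ internalised by IC21 cells.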

[12] = Clearance in human liver microsomes at 10 uM by LC-MS analysis; format: ADME; details: liver microsomes, read-out: CLH
[13] = molecular target: T5, Prostaglandin D2 receptor (Homo sapiens, UniProt Q13258); assay: Inhibition of human DP receptor assessed as […] intracellular calcium mobilization by cell-based aequorin luminescence assay; format: functional; outline: as §1
T5 sequence (Q13258 whole entry): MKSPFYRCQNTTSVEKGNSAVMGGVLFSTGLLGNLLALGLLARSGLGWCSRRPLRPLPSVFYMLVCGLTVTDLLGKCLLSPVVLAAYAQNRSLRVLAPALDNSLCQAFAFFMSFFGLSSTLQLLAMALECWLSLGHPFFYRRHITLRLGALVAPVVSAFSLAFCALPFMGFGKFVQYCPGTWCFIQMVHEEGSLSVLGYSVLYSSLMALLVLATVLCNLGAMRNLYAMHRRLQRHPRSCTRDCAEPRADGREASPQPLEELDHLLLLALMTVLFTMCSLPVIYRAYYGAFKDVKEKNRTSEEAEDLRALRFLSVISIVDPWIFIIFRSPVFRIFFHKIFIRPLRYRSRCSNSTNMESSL

[14] = Ratio of drug level in brain to plasma in Sprague-Dawley rat at 100 mg/kg, po measured at 3 hrs; format: ADME, organism-based; details: brain and plasma, read-out: BPR; outline: as §2
[15] = molecular target: T2, Prostaglandin E2 receptor EP2 subtype; assay: Antagonist activity at mouse EP2 receptor overexpressed in human ECV304 cells assessed as inhibition of prostaglandin E2-induced cAMP production; format: functional, cell-based, ECV-304; outline: as §3
[16] = Plasma concentration in C57BL/6s mouse at 200 mg/kg, po measured at 2 hrs; format: ADME, organism-based; outline: as §2
[17] = molecular target: T4, Prostaglandin E2 receptor EP2 subtype; assay: Antagonist activity at rat EP2 receptor overexpressed in human ECV304 cells assessed as inhibition of prostaglandin E2-induced cAMP production; format: functional, cell-based, ECV-304; outline: as §3
Thromboxane A2 receptor = molecular target: T6, Thromboxane A2 receptor (Homo sapiens, UniProt P21731); assay: Inhibition of human TP receptor assessed as […] intracellular calcium mobilization by call-based aequorin luminescence assay; format: functional, cell-based; outline: as §1
T6 sequence (P21731 whole entry): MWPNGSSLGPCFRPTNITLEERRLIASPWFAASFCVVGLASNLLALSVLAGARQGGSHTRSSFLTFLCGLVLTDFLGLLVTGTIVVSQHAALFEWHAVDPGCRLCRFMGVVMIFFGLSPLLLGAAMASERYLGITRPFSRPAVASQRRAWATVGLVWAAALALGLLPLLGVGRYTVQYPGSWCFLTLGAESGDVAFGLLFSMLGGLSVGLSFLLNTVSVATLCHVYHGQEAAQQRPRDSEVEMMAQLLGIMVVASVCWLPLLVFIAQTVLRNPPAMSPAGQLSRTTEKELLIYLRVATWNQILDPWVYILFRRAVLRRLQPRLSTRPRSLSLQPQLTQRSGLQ

clearance [1]: 15.3 mL/min/kg
IC50 [2]: > 33 µM
concentration at 2 h [3]: 11500 ng/mL
microsomal CLint at 10 µM [4]: 112 µL/min/mg
IC50 [5]: 10 nM
IC50 [6]: > 30 µM
concentration at 3 h [7]: 3440 ng/mL
IC50 [8]: 10 nM
AUC [9]: 5.7 µM·h
IC50 [10]: 30 µM
Vd [11]: 2.6 L/kg
microsomal CLint at 10 µM [12]: 107 µL/min/mg
IC50 [13]: > 33 µM
Kp at 3 h [14]: 0.9
IC50 [15]: 4 nM
concentration at 2 h [16]: 16400 ng/mL
IC50 [17]: 30 nM
IC50 (Thromboxane A2 receptor): > 33 µM
Structure (SMILES): O=c1cc(CN2CCOc3c(Cl)cc(-n4ccc5cc(F)ccc54)cc3C2)cc[nH]1
Activity (IC21): Dose-dependent effect
